Entries after “also recorded” stand apart in the source; their conditions may differ. No end group written: not given here. *: point of attachment. X1 = CN(C)c1ccc2c(-c3ccc(N4C(=O)CC(*)C4=O)cc3C(=O)[O-])c3ccc(N(C)C)cc3[o+]c2c1
Columns and labels:
[1] = cited from earlier work
Solubility = assay type: physicochemical
[2] = system: D/A-CaM (donor/acceptor-labeled CaM); test: FRET measurements using D/A-CaM; assay type: binding; conditions: compared with CaMKII-derived peptide; calcium-containing buffer, pH 7.4
[3] = system: 15N-labeled Ca^2+-loaded CaM; test: 1H,15N-HSQC NMR titration of 15N-labeled CaM; assay type: binding; conditions: Ca^2+-CaM, 310 K
CaM [4] = target: T1, CaM (Homo sapiens, UniProt P0DP23); test: Isothermal titration calorimetry; assay type: binding; conditions: 10 mM MOPS, 2 mM CaCl2, 100 mM NaCl, pH 7.4, 30 °C
[5] = target: CaM (I-CaM, IAEDANS-labeled CaM-K75C) (Homo sapiens, UniProt P0DP23, K76C); test: I-CaM fluorescence titration of water-soluble peptides; assay type: binding; conditions: 0.1 mM CaCl2 versus 0.3 mM EDTA
CaM [6] = target: T1, CaM; test: CaM titration to TMR-CLS liposomes, TMR fluorescence; assay type: binding; conditions: pH 7.4; for association with CaM in 15% POPS liposomes: 15% POPS / 85% POPC liposomes, absence and presence of calcium
Collisional fluorescence = assay type: binding; conditions: pH 7.4
[7] = Far-UV CD spectroscopy in liposomes; assay type: physicochemical; conditions: 1 mM MOPS, pH 7.4, 20 °C
In short: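 CLS reconstituted into large unilamellar vesicles (extruded, 400-nm filter) at about 10 μM in 1 mM MOPS, pH 7.4. Far-UV spectra (190–260 nm) were taken in a 0.1-cm cuvette at 20 °C with 0.2 nm steps and 10 scans each, corrected against empty liposomes. CLS content was measured by Trp emission after dissolving in 2% SDS, against a standard curve.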

I-CaM = I-CaM (Homo sapiens, UniProt P0DP23, K76C); test: I-CaM titration to CLS liposomes, Trp315 to IAEDANS energy transfer; assay type: binding
In short: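 Unlabelled CLS (30 nM) in liposomes was titrated with IAEDANS-labelled cysteine-mutant CaM. Its concentration came from IAEDANS absorbance. Buffer was 10 mM MOPS, 100 mM NaCl, pH 7.4, with 0.3 mM EDTA or 1 mM CaCl2, at 20 °C. Excitation was 295 nm, and Trp quenching was read at 333 nm. Spectra were averaged over 3 scans and corrected with empty liposomes. Kd came from a hyperbolic fit.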

CaM [8] = target: T1, CaM; test: Overall affinity of CaM for L-selectin cytoplasmic domain; assay type: binding; conditions: phosphatidylserine content mimics that in the inner leaflet of the cell plasma membrane

For NCCCCCCNS(=O)(=O)c1cccc2c(Cl)cccc12 [W-7], the “membrane binding and surface potential” value [1] is given as “directly bind to membrane and alter the electrostatic surface potential”.
In the case of ARRLKKGKKSKRSMNDPY [ARR18], the “solubility in water / aqueous solutions” value (Solubility) is reported as “soluble in water up to millimolar concentration”, the “conformation of bound CaM” value [2] is reported as “much more extended conformation” and the CaM lobes bound ([3]; 10 mM MOPS, 100 mM NaCl, 5 mM CaCl2, pH 6.3) is reported as “binds to both the N- and C-lobes of Ca^2+-CaM”. For the same compound, the “nature of the binary complex” value ([3]; saturating concentrations of ARR18, pH 6.3) was “dynamic and exist as an ensemble of interconverting conformers”, the “N (stoichiometry of binding)” value (CaM [4]; ARR18 316 μM in 10 μl increments into 27.6 μM CaM, one-site model) was 0.92±0.05 and the “ΔH (enthalpy change per mole of ligand)” value (CaM [4]; ARR18 316 μM into 27.6 μM CaM, one-site model) was -0.77 ± 0.07 kcal/mol. For the same compound, the “ΔS (entropy change)” value (CaM [4]; derived from Ka and ΔH) was 21.7 cal/mol·K and the “effect of calcium on association with CaM” value [5] was “calcium does not influence the association of CaM with ARR18”.
For “KLDKSFSMIKEGDYNPLFIPVAVMVTAFSGLAFIIWLARRLKKGKKSKRC(X1)MNDPY [TMR-CLS]”, the “association with CaM in 15% POPS liposomes” value (CaM [6]) was “does not bind”, the “change in TMR fluorescence emission on addition of CaM” value (CaM [6]; 15% POPS liposomes, up to 10 μM CaM, 10 mM MOPS, 100 mM NaCl, 1 mM EDTA or 0.1 mM CaCl2) was “little change in TMR fluorescence emission” and the “effect of NaNO3 on TMR fluorescence (15% POPS versus POPC liposomes)” value (Collisional fluorescence; 150 mM NaI, increasing NaNO3, 10 mM MOPS, ex 542 nm, em 575 nm) was “quenched more significantly in 15% POPS liposomes compared to POPC liposomes”.
For “KLDKSFSMIKEGDYNPLFIPVAVMVTAFSGLAFIIWLARRLKKGKKSKRSMNDPY [CLS]”, the “solubility in water / aqueous solutions” value (Solubility) was “not soluble in aqueous solutions”, the “association with CaM in 15% POPS liposomes” value (CaM [6]) was “does not associate” and the “location of cytoplasmic domain relative to membrane surface” value (Collisional fluorescence; POPC liposomes with 0–15% POPS, 20 °C) was “located closer to the surface of membranes that have higher concentrations of negatively charged lipids”. The “secondary structure by CD” value ([7]; POPC and 15% POPS liposomes, minima at 208 and 222 nm) was “characteristic of the α-helical secondary structure”, the “α-helical content in 15% POPS versus POPC liposome” value ([7]; ellipticity at 222 nm) was “less α-helical secondary structure in the 15% POPS liposome than in the POPC liposome” and the “effect of calcium on interaction with CaM” value (I-CaM; CLS in POPC liposomes, CaCl2 versus EDTA) was “independent of calcium ion”. The “quenching of Trp315 fluorescence by I-CaM” value (I-CaM; unlabeled CLS in 15% POPS liposomes, pH 7.4) was “did not produce a significant quenching of Trp315 fluorescence” and the “interaction with CaM (summary)” value (CaM [8]) was “undetectable; also recorded: fails to bind”.

Reference: publication PMC3143253 (Journal of molecular biology, 2011)
